The list is not random: actives were taken first. Their share in the collection is about 3.5%.
RGS4 act – potentiators or activators of RGS4; B-score at 10 µM; AID 463111; 0.92% of 310,000 active; HEK293 M3R/inducible RGS4, carbachol calcium flux Fluo4; stronger effect = lower value;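 active = B-score of the integrated calcium signal more than 4 SD below the library mean, with starting fluorescence not abnormally high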;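 note: negative B-score means reduced calcium response which marks RGS4 activation or potentiation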
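Detection: kinetic calcium fluorescence imaging with Fluo4-AM dye, 2 µM / Material: HEK293 cells with stable M3R and inducible RGS4 / Schedule: recording 10 s baseline at 1 Hz, 100 s post-agonist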
MrgX1 allo act – human MrgX1 positive allosteric modulation, primary screen. 0.63% of 310,000 active. MrgX1-HEK293, Fluo-4 calcium flux, FDSS; stronger effect = higher value. B-score at 10 µM. AID 588675. Q96LB2;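 active = plate-corrected calcium response at least 3 library SD above typical, normal starting fluorescence, not activating the receptor alone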;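 note: compound read alongside a low EC10 to EC30 dose of BAM8-22 agonist; peak minus trough fluorescence over baseline measured at the second addition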
Target sequence (Q96LB2 whole entry, looked up): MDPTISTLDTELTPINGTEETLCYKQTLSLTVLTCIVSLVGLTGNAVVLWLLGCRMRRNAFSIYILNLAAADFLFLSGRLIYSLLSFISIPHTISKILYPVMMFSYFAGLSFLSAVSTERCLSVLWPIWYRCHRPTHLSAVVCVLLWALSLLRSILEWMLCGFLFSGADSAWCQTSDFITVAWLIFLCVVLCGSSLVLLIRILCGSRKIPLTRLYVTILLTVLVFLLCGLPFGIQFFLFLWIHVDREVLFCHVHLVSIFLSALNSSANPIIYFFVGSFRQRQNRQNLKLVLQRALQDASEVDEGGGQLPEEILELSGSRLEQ
RGS4 inh – inhibitors of human RGS4. HEK293 M3R/RGS4 inducible, Fluo-4 calcium flux; stronger effect = higher value; triggered by carbachol at its EC20. B-score at 10 µM. 0.45% of 310,000 active;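 active = B-score, a plate-corrected calcium signal, over three deviations above library mean, with baseline fluorescence within five deviations of library mean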;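 note: RGS4 expression induced by doxycycline in cells with stable M3 receptor; B-score is computed from the integrated fluorescence ratio over baseline after carbachol; higher B-score means a larger calcium signal and so more RGS4 inhibition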
Target sequence (P49798 whole entry, looked up): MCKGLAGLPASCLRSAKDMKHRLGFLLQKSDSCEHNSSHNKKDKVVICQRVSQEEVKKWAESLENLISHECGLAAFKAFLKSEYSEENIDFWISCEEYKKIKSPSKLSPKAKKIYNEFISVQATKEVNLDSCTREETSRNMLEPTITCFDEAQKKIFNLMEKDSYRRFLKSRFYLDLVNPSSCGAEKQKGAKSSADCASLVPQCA
MrgX1 antagonist – blocks BAM8-22 activation of human MrgX1 receptor; MRGX1-HEK293 calcium flux, Fluo-4, BAM8-22 antagonism; stronger effect = lower value; B-score at 10 µM; 1.3% of 310,000 active; AID 588676;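 active = calcium-response B-score plate-corrected more than 3 library SD below zero, starting fluorescence within 5 deviations, no agonist response on first addition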;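 note: peak minus trough fluorescence over baseline after final BAM8-22 challenge near maximal dose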
MrgX1 agonist – human MrgX1 receptor agonism, primary screen; B-score at 10 µM; AID 588627; MrgX1-HEK293 cells, Fluo-4 calcium fluorescence, agonist mode; stronger effect = higher value; Q96LB2; 0.44% of 310,000 active;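 active = calcium response B-score plate-corrected fluorescence ratio at least 3 library SD, with starting fluorescence B-score inside 5 SD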
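Material: MrgX1-expressing HEK293 cells; input: 15,000 cells per well; doses: test compound given as first of three sequential additions; schedule: overnight plating before 1 h dye loading; technique: Fluo-4 NW calcium-flux fluorescence, kinetic read; evaluation: baseline-normalised fluorescence change ratio, B-scored; control set: plate-wise positive and negative controls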
RGS4 inh valid – validation of RGS4 inhibitors; shares compounds with RGS4 inh; calcium response, % at 10 µM; 65% of 1,700 active; AID 492999; HEK293 M3R/RGS4, carbachol calcium Fluo-4 fluorescence; carbachol added at its EC20; 0 = buffer wells, 100 = carbachol control;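 active = duplicate-averaged calcium response above the buffer-only control mean plus 5 SD of those controls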;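 note: integrated fluorescence ratio F max minus min over baseline F0; higher response in RGS4-induced cells means RGS4 inhibition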
RGS4 uninduced – checks RGS4 inhibitor effects in non-induced HEK293 M3R cells; shares compounds with RGS4 inh; carbachol calcium Fluo-4; submaximal (EC20) carbachol stimulus; buffer wells 0%, carbachol control wells 100%; activity (percent), % at 10 µM; 20% of 1,900 active; call rule not given here;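 note: RGS4 induction absent so cells express M3R without RGS4; higher means more calcium signal and flags a non-specific hit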
RGS4 inh ctr2 – second RGS4 inhibitor counter-screen in uninduced cells lacking carbachol. shares compounds with RGS4 inh. HEK293 M3R/RGS4 non-induced, Fluo-4 calcium, no carbachol; normalised: buffer wells 0%, carbachol wells 100%. calcium response (agonist-mode artifact), % at 10 µM. 22% of 1,900 active;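 active = duplicate-averaged calcium rise in uninduced cells above buffer wells' mean plus 5 SD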
Numbers stand for hits.

`CCOC(=O)N1CCN(c2cc(=O)n(-c3cccc(Br)c3)c(=O)[nH]2)CC1` gave RGS4 act inactive, MrgX1 allo act inactive, RGS4 inh inactive, MrgX1 antagonist inactive and MrgX1 agonist inactive.
Screening CCOC(=O)C1=C(C)N(CCCC(=O)O)C(=O)NC1c1ccc(Cl)cc1 (stereo not given) returned RGS4 act inactive, MrgX1 allo act inactive, RGS4 inh inactive, MrgX1 antagonist inactive and MrgX1 agonist inactive.
`Cn1c(=O)c(C(=O)NCCCc2ccccc2)c(O)c2ccccc21` gave RGS4 act inactive, MrgX1 allo act inactive, RGS4 inh inactive, MrgX1 antagonist inactive and MrgX1 agonist inactive.
Screening CCCNC(=O)CCn1cc(-c2ccc(OC)cc2)nc1-c1ccncc1 returned RGS4 act inactive, MrgX1 allo act inactive, RGS4 inh inactive, MrgX1 antagonist inactive and MrgX1 agonist inactive.
`CN(CCOc1ccccc1)C(=O)c1ccc(N2CCCC2)c([N+](=O)[O-])c1` gave RGS4 act inactive, MrgX1 allo act inactive, RGS4 inh inactive, MrgX1 antagonist inactive and MrgX1 agonist inactive.
For Cc1cccc(NC(=O)Nc2ccc3c(c2)CCC3)c1 the results were RGS4 act inactive, MrgX1 allo act inactive, RGS4 inh inactive, MrgX1 antagonist inactive and MrgX1 agonist inactive.
N#CC1=C(N)SC(N)=C(C#N)C1c1ccc(C(F)(F)F)cc1 was read as RGS4 act inactive, MrgX1 allo act inactive, RGS4 inh inactive, MrgX1 antagonist inactive and MrgX1 agonist inactive.
For COc1ccc(N/C=C2\CCOC2=O)cc1 the results were RGS4 act inactive, MrgX1 allo act inactive, RGS4 inh inactive, MrgX1 antagonist inactive and MrgX1 agonist inactive.
Screening Cc1c(C(=O)O)sc2nc(-c3cccs3)cc(C(F)(F)F)c12 returned RGS4 act inactive, MrgX1 allo act inactive, RGS4 inh inactive, MrgX1 antagonist inactive and MrgX1 agonist inactive.
Screening COc1ccc(/C=C\C(=O)c2c(O)ccc3c(C)cc(=O)oc23)cc1 returned RGS4 act inactive, MrgX1 allo act inactive, RGS4 inh inactive, MrgX1 antagonist inactive, MrgX1 agonist inactive, RGS4 uninduced inactive and RGS4 inh ctr2 inactive.
O=C1Cc2ccccc2Sc2cc(OCCCN3CCCCC3)ccc21 was read as RGS4 act inactive, MrgX1 allo act inactive, RGS4 inh inactive, MrgX1 antagonist inactive and MrgX1 agonist inactive.
Screening O=C(NCc1ccccc1Cl)/C(=C\c1cccnc1)NC(=O)c1ccccc1 returned RGS4 act inactive, MrgX1 allo act inactive, RGS4 inh inactive, MrgX1 antagonist inactive and MrgX1 agonist inactive.
Screening COC(=O)c1ccc(COc2ccccc2/C=C(\C#N)C(=O)Nc2ccc(C)cc2)cc1 returned RGS4 act inactive, MrgX1 allo act inactive, RGS4 inh inactive, MrgX1 antagonist inactive, MrgX1 agonist inactive, RGS4 inh valid inactive, RGS4 uninduced inactive and RGS4 inh ctr2 inactive.
For O=C(/C=C/c1ccc([N+](=O)[O-])cc1)c1cccs1 the results were RGS4 act inactive, MrgX1 allo act inactive, RGS4 inh 12, MrgX1 antagonist inactive, MrgX1 agonist inactive, RGS4 inh valid 8.0%, RGS4 uninduced 38% and RGS4 inh ctr2 inactive.
For O=C(COC(=O)C1C2CC3OC(=O)C1C3C2)Nc1ccc(Cl)cc1 (stereo not given) the results were RGS4 act inactive, MrgX1 allo act inactive, RGS4 inh inactive, MrgX1 antagonist inactive and MrgX1 agonist inactive.
For CCN(CC)CCCNC(=O)c1cc2c(=O)n(CC)c3ccccc3c2s1 the results were RGS4 act inactive, MrgX1 allo act inactive, RGS4 inh inactive, MrgX1 antagonist inactive and MrgX1 agonist inactive.
For Cc1c(Cc2ccccc2)c(=O)oc2cc(O)cc(O)c12 the results were RGS4 act inactive, MrgX1 allo act inactive, RGS4 inh 5.5, MrgX1 antagonist inactive, MrgX1 agonist inactive, RGS4 inh valid 10%, RGS4 uninduced inactive and RGS4 inh ctr2 inactive.
Screening CC1CC1C(=O)Nc1nc2ccc(S(C)(=O)=O)cc2s1 (stereo not given) returned RGS4 act inactive, MrgX1 allo act inactive, RGS4 inh 6.1, MrgX1 antagonist inactive, MrgX1 agonist inactive, RGS4 inh valid inactive, RGS4 uninduced inactive and RGS4 inh ctr2 inactive.
`NNc1nc(Nc2ccc([N+](=O)[O-])cc2)nc(N2CCCCCC2)n1` gave RGS4 act inactive, MrgX1 allo act inactive, RGS4 inh 5.7, MrgX1 antagonist inactive, MrgX1 agonist inactive, RGS4 inh valid inactive, RGS4 uninduced inactive and RGS4 inh ctr2 inactive.
`Cc1ccc(N=Cc2ccc(O)cc2O)cc1F` gave RGS4 act inactive, MrgX1 allo act inactive, RGS4 inh 10, MrgX1 antagonist inactive, MrgX1 agonist inactive, RGS4 inh valid 14%, RGS4 uninduced inactive and RGS4 inh ctr2 13%.
`COc1ccccc1C(=O)N1CCNC(=O)C1CC(=O)Nc1cccc(C)c1` (stereo not given) gave RGS4 act inactive, MrgX1 allo act inactive, RGS4 inh 5.1, MrgX1 antagonist inactive, MrgX1 agonist inactive, RGS4 inh valid inactive, RGS4 uninduced inactive and RGS4 inh ctr2 inactive.
For COC(=O)c1ccccc1NC(=O)C1CCCC1 the results were RGS4 act inactive, MrgX1 allo act inactive, RGS4 inh inactive, MrgX1 antagonist inactive and MrgX1 agonist inactive.
For Cc1noc(C)c1C(=O)N1CCC2(CC1)Oc1ccc(F)cc1C(=O)C21CC(c2ccc(Cl)cc2)=NO1 (stereo not given) the results were RGS4 act inactive, MrgX1 allo act inactive, RGS4 inh inactive, MrgX1 antagonist inactive and MrgX1 agonist inactive.
For COc1cccc(-n2nnnc2SCC(=O)Nc2ccc(OC)cc2OC)c1 the results were RGS4 act inactive, MrgX1 allo act inactive, RGS4 inh inactive, MrgX1 antagonist inactive and MrgX1 agonist inactive.
Screening Cc1[nH]c2ccc(C(=O)NCCN3CCOCC3)cc2c1C returned RGS4 act inactive, MrgX1 allo act inactive, RGS4 inh inactive, MrgX1 antagonist inactive and MrgX1 agonist inactive.
For CC1CN(C(=O)COC(=O)c2ccc(C#N)cc2)CC(C)O1 (stereo not given) the results were RGS4 act inactive, MrgX1 allo act inactive, RGS4 inh inactive, MrgX1 antagonist inactive and MrgX1 agonist inactive.
